Assay results from different studies.
Each line is one published result; the experiments were not run side by side.
ALOX5: Polyunsaturated fatty acid 5-lipoxygenase (ALOX5, Homo sapiens, UniProt P09917)
TACR2: Substance-K receptor (TACR2, Homo sapiens, UniProt P21452)
HDAC8: Histone deacetylase 8 (HDAC8, Homo sapiens, UniProt Q9BY41)

`O=c1occcc1O` gave an inhibition of over 70% (ALOX5; enzyme activity, inhibitor, fluorescence; 1 mM).
`CCN1CCN(Cc2ccc(NC(=O)c3ccc(C)c(Oc4ccnc5[nH]ccc45)c3)cc2C(F)(F)F)CC1` has an inhibition of -20.3% (Mitogen-activated protein kinase kinase kinase 4 (MAP3K4, Homo sapiens, UniProt Q9Y6R4); target engagement in cells, inhibitor, chemoproteomics; A-375; 50 nM).
With `O=C1N=C(N2CCCCN2)S/C1=C\c1ccc(F)cc1O` the inhibition was under 10% (TACR2; ligand displacement, radioligand; 10 µM).
The inhibition of `O=C(c1ccc(Cl)cc1)N(Cc1ccccc1)C1CCCCC1` is reported as 15% (TACR2; cell-free assay; 10 µM).
`CCc1c(O)c(=S)ccn1CC` gave an inhibition of over 70% (ALOX5; enzyme activity, inhibitor, fluorescence; 1 mM).
`COC(=O)[C@]1(O)C[C@@H](O)[C@@H](O)[C@H](OC(=O)/C=C/c2ccc(O)c(O)c2)C1` gave an inhibition of 60.5% (HDAC8; enzyme activity, inhibitor; 10 µM).
`N#Cc1cc(Cn2c(N3CCCC3)nc3ccccc32)ccc1F` gave an inhibition of -36.9% (5-hydroxytryptamine receptor 1D (HTR1D, Homo sapiens, UniProt P28221); cell-free assay; 10 µM).
For `O=C(/C=C/c1ccc(O)c(O)c1)O[C@@H]1C[C@](O)(C(=O)O)C[C@@H](O)[C@H]1O`, the inhibition was 58.2% (HDAC8; enzyme activity, inhibitor; 10 µM).
The inhibition of `COc1ccc(CCCn2ncc3c2nc(N)n2nc(-c4ccco4)nc32)cc1` is reported as 6% (Adenosine receptor A3 (Mus musculus, UniProt Q61618); ligand displacement, radioligand; 10 µM, cell membranes).
The inhibition of `CC1(C)CC[C@]2(C)CC[C@]3(C)C(=CC[C@@H]4[C@@]5(C)CC[C@H](O)C(C)(C)[C@@H]5CC[C@]43C)[C@@H]2C1` is reported as 34.9% (HDAC8; enzyme activity, inhibitor; 10 µM).
For `Cc1occc(=S)c1O`, the inhibition was over 70% (ALOX5; enzyme activity, inhibitor, fluorescence; 1 mM).
`CC1(C)CC[C@]2(C)CC[C@]3(C)[C@H]4CC=C5[C@@H](CC[C@H](O)C5(C)C)[C@]4(C)CC[C@@]3(C)[C@@H]2C1` has an inhibition of 44.8% (HDAC8; enzyme activity, inhibitor; 10 µM).
`COc1ccc(Cc2nnc(NS(=O)(=O)c3cccc4ccccc34)s2)cc1` has an inhibition of 59% (Glutathione hydrolase 1 proenzyme (Homo sapiens, UniProt P19440); enzyme activity in cells, inhibitor; NIH3T3; 100 µM).
With `Oc1cccc(Nc2nc(-c3ccc(F)cc3F)cs2)c1` the inhibition was 31.5% (TACR2; cell-free assay; 10 µM).
For `O=c1c(O[C@@H]2O[C@H](CO)[C@@H](O)[C@H](O)[C@H]2O)c(-c2ccc(O)cc2)oc2cc(O)cc(O)c12`, the inhibition was 14.8% (HDAC8; enzyme activity, inhibitor; 10 µM).
